ChEMBL document CHEMBL3608241, “Molecular docking design and one-pot expeditious synthesis of novel 2,5-diarylpyrazolo[1,5-a]pyrimidin-7-amines as anti-inflammatory agents” (2015)

Key:
Assay type in all cases: functional
Rattus norvegicus [1] = test: Antiinflammatory activity in Wistar albino rat assessed as inhibition of carrageenan-induced paw edema at 50 mg/kg, po administered 30 mins prior to carrageenan challenge measured after 2 hrs by plethysmometric analysis relative to control
Outline: (§1)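 Male Wistar albino rats, 200-250 g, housed under standard light and temperature, fasted from 12 h before and through the experiment; groups of five. Oral dosing 30 min before 0.1 ml of 1% carrageenan in 0.9% saline was injected into the left hind paw plantar region. Controls received Tween 80 only. Paw volume was read by plethysmometer at 0 h and at 1-4 h. Inhibition (%) = (Vc − Vt)/Vc × 100; mean ± SEM.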

Rattus norvegicus [2] = test: Antiinflammatory activity in Wistar albino rat assessed as inhibition of carrageenan-induced paw edema at 50 mg/kg, po administered 30 mins prior to carrageenan challenge measured after 4 hrs by plethysmometric analysis relative to control; outline: as §1
Rattus norvegicus [3] = test: Antiinflammatory activity in Wistar albino rat assessed as inhibition of carrageenan-induced paw edema at 50 mg/kg, po administered 30 mins prior to carrageenan challenge measured after 3 hrs by plethysmometric analysis relative to control; outline: as §1
Rattus norvegicus [4] = test: Antiinflammatory activity in Wistar albino rat assessed as inhibition of carrageenan-induced paw edema at 50 mg/kg, po administered 30 mins prior to carrageenan challenge measured after 1 hr by plethysmometric analysis relative to control; outline: as §1
Rattus norvegicus [5] = test: Antiinflammatory activity in Wistar albino rat assessed as inhibition of carrageenan-induced paw edema at 10 mg/kg, po administered 30 mins prior to carrageenan challenge measured after 1 hr by plethysmometric analysis relative to control; outline: as §1
Rattus norvegicus [6] = test: Antiinflammatory activity in Wistar albino rat assessed as inhibition of carrageenan-induced paw edema at 10 mg/kg, po administered 30 mins prior to carrageenan challenge measured after 4 hrs by plethysmometric analysis relative to control; outline: as §1
Rattus norvegicus [7] = test: Antiinflammatory activity in Wistar albino rat assessed as inhibition of carrageenan-induced paw edema at 10 mg/kg, po administered 30 mins prior to carrageenan challenge measured after 3 hrs by plethysmometric analysis relative to control; outline: as §1
Rattus norvegicus [8] = test: Antiinflammatory activity in Wistar albino rat assessed as inhibition of carrageenan-induced paw edema at 10 mg/kg, po administered 30 mins prior to carrageenan challenge measured after 2 hrs by plethysmometric analysis relative to control
Outline: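 Male Wistar albino rats, 200-250 g, fasted 12 hr before and during the test; groups of five. Oral dosing 30 min before sub-plantar injection of 0.1 ml carrageenan (1% in 0.9% saline) into left hind paw; controls got tween 80. Paw volume read by plethysmometer at 0 hr and 1-4 hr; % inhibition = (Vc−Vt)/Vc×100 against control; mean ± SEM.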

| SMILES | inhibition in vivo at 50 mg/kg (Rattus norvegicus [1]) [%] | inhibition in vivo at 50 mg/kg (Rattus norvegicus [2]) [%] | inhibition in vivo at 50 mg/kg (Rattus norvegicus [3]) [%] | inhibition in vivo at 50 mg/kg (Rattus norvegicus [4]) [%] | inhibition in vivo at 10 mg/kg (Rattus norvegicus [5]) [%] | inhibition in vivo at 10 mg/kg (Rattus norvegicus [6]) [%] | inhibition in vivo at 10 mg/kg (Rattus norvegicus [7]) [%] | inhibition in vivo at 10 mg/kg (Rattus norvegicus [8]) [%] |
| --- | --- | --- | --- | --- | --- | --- | --- | --- |
| Cc1ccc(-c2cc3nc(-c4ccc(F)cc4)cc(N)n3n2)cc1 | 65 | 64.3 | 26.8 | 28.8 |  |  |  |  |
| Cc1ccc(-c2cc3nc(-c4ccc(Cl)cc4)cc(N)n3n2)cc1 | 67.5 | 67.8 | 64.6 | 59.6 |  |  |  |  |
| Nc1cc(-c2ccc(Cl)cc2)nc2cc(-c3ccc(Br)cc3)nn12 | 72.5 | 65.5 | 56.1 | 13.5 |  |  |  |  |
| Nc1cc(-c2ccc(Br)cc2)nc2cc(-c3ccc(Cl)cc3)nn12 | 60 | 76.2 | 70.7 | 59.6 |  |  |  |  |
| Cc1ccc(-c2cc(N)n3nc(-c4ccc(Cl)cc4)cc3n2)cc1 | 75 | 81 | 69.5 | 57.7 |  |  |  |  |
| Cc1ccc(-c2cc(N)n3nc(-c4ccccc4)cc3n2)cc1 | 37.5 | 54.8 | 31.7 | 28.8 |  |  |  |  |
| Cc1ccc(-c2cc3nc(-c4ccccc4)cc(N)n3n2)cc1 | 17.5 | 34.5 | 34.1 | 26.9 |  |  |  |  |
| Cc1ccc(-c2cc3nc(-c4ccc(Br)cc4)cc(N)n3n2)cc1 | 56.2 | 66.7 | 56.1 | 71.2 |  |  |  |  |
| Nc1cc(-c2ccc(Br)cc2)nc2cc(-c3ccccc3)nn12 | 63.8 | 66.7 | 56.1 | 65.4 |  |  |  |  |
| Cc1ccc(-c2cc(N)n3nc(-c4ccc(Br)cc4)cc3n2)cc1 | 76.2 | 64.3 | 73.2 | 67.3 |  |  |  |  |
| Nc1cc(-c2ccc(Cl)cc2)nc2cc(-c3ccccc3)nn12 | 13.8 | 51.2 | 28 | 21.1 |  |  |  |  |
| COc1ccc2c(c1)c(CC(=O)O)c(C)n2C(=O)c1ccc(Cl)cc1 [INDOMETHACIN] |  |  |  |  | 73.1 | 84.5 | 82.9 | 80 |
